The values that follow come from ChEMBL document CHEMBL1143879, “Identification of novel series of human CCR1 antagonists” (Bioorg Med Chem Lett, 2008).

Experiment [1] deals with T1, C-C chemokine receptor type 1 (Homo sapiens, UniProt P32246).
T1 sequence (P32246 whole entry): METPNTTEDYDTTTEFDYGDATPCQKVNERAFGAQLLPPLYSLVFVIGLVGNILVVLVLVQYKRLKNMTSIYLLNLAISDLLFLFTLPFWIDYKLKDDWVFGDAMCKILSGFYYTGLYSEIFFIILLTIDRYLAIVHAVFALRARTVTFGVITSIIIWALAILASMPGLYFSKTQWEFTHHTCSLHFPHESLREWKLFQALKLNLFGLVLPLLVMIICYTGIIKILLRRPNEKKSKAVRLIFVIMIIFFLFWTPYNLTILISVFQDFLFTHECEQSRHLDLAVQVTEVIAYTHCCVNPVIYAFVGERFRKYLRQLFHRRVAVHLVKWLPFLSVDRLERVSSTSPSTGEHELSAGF
As to the kind of experiment: Displacement of [125I]MIP1-alpha from human CCR1 receptor expressed in THP1 cells. It is filed as cell-based, THP-1. The essentials: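 THP-1 cells expressing CCR1, washed in PBS, at 5 × 10⁶/ml with compound or vehicle and 50 pM human [¹²⁵I]MIP-1α. Binding buffer: 50 mM Hepes pH 7.4, 5 mM MgCl₂, 1 mM CaCl₂, 0.5% BSA. Incubated 90 min at room temperature, then filtered on PEI-coated glass fibre and washed with buffer plus 0.5 M NaCl. Bound counts by scintillation. IC50, mean of triplicates in one experiment.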
On the technique in general: Loss of bound radioactivity is the signal in a displacement assay; it reports binding, not function.

For experiment [2], the target named is T1, C-C chemokine receptor type 1. As to the kind of experiment: Antagonist activity at human CCR1 receptor expressed in THP1 cells assessed as human MIP-1-alpha-stimulated intracellular calcium level by FLIPR assay. The class given is functional, cell-based, THP-1. In a few lines:
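THP-1 cells in RPMI-1640 at 2 × 10⁶/ml, mixed 1:1 with calcium dye buffer, loaded 30 min at 37 °C with 2.5 mM probenecid. Cells spun down, resuspended in RPMI-1640 with 0.1% BSA and plated at 1.5 × 10⁵/well with or without compound. Stimulated with 5 nM human MIP-1α; intracellular Ca²⁺ change read by FLIPR. IC50, mean of at least two independent experiments.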
(In general: Calcium assays in cells follow changes in intracellular calcium, usually with a dye or a luminescent sensor.)

A value given as a limit tells only on which side of the number the result lay.

`O=S(=O)(NCCCN1CCC(O)(c2ccc(Cl)cc2)CC1)c1ccc(Cl)c(Cl)c1`: the results for the IC50 in experiment [1] and in experiment [2] were 1850 nM and 2460 nM, respectively.
In the same order, the values of `O=S(=O)(NCCCN1CCC(O)(c2ccc(Cl)cc2)CC1)c1ccc(OC(F)(F)F)cc1` are 9000 nM and 3650 nM.
For `Cc1cccc(Cl)c1S(=O)(=O)N1CCC[C@H](N2CCC(O)(c3ccc(Cl)cc3)CC2)C1`, in that order: 430 nM and 480 nM.
For `O=S(=O)(c1ccccc1Cl)N1CCC[C@@H](N2CCC(O)(c3ccc(Cl)cc3)CC2)C1`, in that order: 1980 nM and 1290 nM.
As to `O=S(=O)(NCCCN1CCC(O)(c2ccc(Cl)cc2)CC1)c1ccccc1-c1ccsc1`, the half-maximal inhibitory concentration (IC50) was found to be 350 nM in experiment [1] and 110 nM in experiment [2].
In the same order, the values of `O=S(=O)(NCCCN1CCC(O)(c2ccc(Cl)cc2)CC1)c1ccccc1F` are 580 nM and 80 nM.
For `O=S(=O)(c1ccccc1Cl)N1CCC(N2CCC(O)(c3ccc(Cl)cc3)C2)CC1` (centres undefined), in that order: greater than 30000 nM and greater than 10000 nM.
For `O=S(=O)(c1ccccc1Br)N1CCC[C@@H](N2CCC(O)(c3ccc(Cl)cc3)CC2)C1`, in that order: 1400 nM and 1400 nM.
In the case of `O=S(=O)(NCCCN1CCC(O)(c2ccc(Cl)cc2)CC1)c1cccc2ccccc12`, the 50% inhibitory concentration (IC50) in experiment [1] came to 680 nM; in experiment [2], 180 nM.
In the same order, the values of `O=S(=O)(c1ccc(Cl)c(Cl)c1Cl)N1CCC(N2CCC(O)(c3ccc(Cl)cc3)CC2)CC1` are 3600 nM and 670 nM.
For `CC1CC(N2CCC(O)(c3ccc(Cl)cc3)CC2)CCN1S(=O)(=O)c1ccccc1Cl` (centres undefined), in that order: 320 nM and 280 nM.
In the same order, the values of `CC(C)(C)c1ccc(C2(O)CCN(C3CCN(S(=O)(=O)c4ccccc4Cl)CC3)CC2)cc1` are greater than 10000 nM and greater than 10000 nM.
As to `Cc1cccc(Cl)c1S(=O)(=O)NCCCN1CCC(O)(c2ccc(Cl)cc2)CC1`, the IC50 in experiment [1] was 90 nM; in experiment [2] it was 40 nM.
In the same order, the values of `O=S(=O)(c1ccccc1Cl)N1CCC(N2CCC(O)(c3ccc(F)cc3)CC2)CC1` are 1170 nM and 1250 nM.
In the case of `O=S(=O)(NCCCN1CCC(O)(c2ccc(Cl)cc2)CC1)c1ccccc1OC(F)(F)F`, the IC50 in experiment [1] worked out at 350 nM; in experiment [2] it was 190 nM.
In the same order, the values of `CSc1ccc(C2(O)CCN(C3CCN(S(=O)(=O)c4ccccc4Cl)CC3)CC2)cc1` are greater than 10000 nM and 7980 nM.
For `O=S(=O)(NCCCN1CCC(O)(c2ccc(Cl)cc2)CC1)c1cc(Cl)cc(Cl)c1`, in that order: 780 nM and 1340 nM.
In the same order, the values of `O=S(=O)(NCCCN1CCC(O)(c2ccc(Cl)cc2)CC1)c1c(Cl)cccc1Cl` are 80 nM and 30 nM.
Take `O=S(=O)(NCCCN1CCC(O)(c2ccc(Cl)cc2)CC1)c1ccc(Cl)cc1`: the figures for the IC50 in experiment [1] and in experiment [2] were 800 nM and 370 nM, respectively.
In the same order, the values of `O=S(=O)(NCCCN1CCC(O)(c2ccc(Cl)cc2)CC1)c1ccccc1` are 300 nM and 90 nM.
`O=S(=O)(c1ccccc1Br)N1CCC[C@H](N2CCC(O)(c3ccc(Cl)cc3)CC2)C1`: the figures for the IC50 in experiment [1] and in experiment [2] were 460 nM and 1300 nM, respectively.
In the same order, the values of `O=S(=O)(NCCCN1CCC(O)(c2ccc(Cl)cc2)CC1)c1ccc(-c2ccccc2)cc1` are greater than 30000 nM and greater than 30000 nM.
For `O=S(=O)(c1ccccc1Cl)N1CCC(N2CCC(O)(c3ccc(F)c(Cl)c3)CC2)CC1`, in that order: 510 nM and 590 nM.
Turning to `O=S(=O)(c1c(F)cc(F)cc1Br)N1CCC(N2CCC(O)(c3ccc(Cl)cc3)CC2)CC1`, the concentration for half-maximal inhibition (IC50) in experiment [1] worked out at 1120 nM; in experiment [2], 330 nM.
In the same order, the values of `Cc1cccc(Cl)c1S(=O)(=O)N1CCC(N2CCC(O)(c3ccc(Cl)cc3)CC2)CC1` are 370 nM and 430 nM.
In the same order, the values of `O=S(=O)(NCCCN1CCC(O)(c2ccc(Cl)cc2)CC1)c1ccc(F)cc1Cl` are 360 nM and 100 nM.
In the same order, the values of `O=C(NCCCN1CCC(O)(c2ccc(Cl)cc2)CC1)c1ccc2ccccc2c1` are 5830 nM and 1650 nM.
In the case of `Cc1cccc(Cl)c1S(=O)(=O)N1CCC(N2CCC(O)(c3ccc(Cl)cc3)C2)CC1` (centres undefined), the IC50 in experiment [1] is greater than 30000 nM; in experiment [2] it was greater than 10000 nM.
In the same order, the values of `O=S(=O)(NCCCN1CCC(O)(c2ccc(Cl)cc2)CC1)c1cccs1` are 160 nM and 70 nM.
In the same order, the values of `CC1(N2CCC(O)(c3ccc(Cl)cc3)CC2)CCN(S(=O)(=O)c2c(Cl)cccc2Cl)CC1` are 4200 nM and 4650 nM.
For `CC1(N2CCC(O)(c3ccc(Cl)cc3)CC2)CCN(S(=O)(=O)c2cccs2)CC1`, in that order: greater than 10000 nM and 7330 nM.
Consider `O=S(=O)(NCCCN1CCC(O)(c2ccc(Cl)cc2)CC1)c1cccc(Cl)c1`, for which the IC50 in experiment [1] amounted to 380 nM; in experiment [2], 100 nM.
In the same order, the values of `O=S(=O)(c1ccccc1Cl)N1CCC(N2CCC(O)(c3cccc(Cl)c3)CC2)CC1` are 7000 nM and 6210 nM.
For `O=S(=O)(c1ccccc1Cl)N1CCC(N2CCCC(O)(c3ccc(Cl)cc3)CC2)CC1` (centres undefined), in that order: 400 nM and 130 nM.
For `Cc1ccc(S(=O)(=O)NCCCN2CCC(O)(c3ccc(Cl)cc3)CC2)cc1`, in that order: 430 nM and 120 nM.
For `Cc1ccccc1S(=O)(=O)NCCCN1CCC(O)(c2ccc(Cl)cc2)CC1`, the concentration for half-maximal inhibition (IC50) in experiment [1] amounted to 150 nM; in experiment [2], 30 nM.
For `COc1ccc(S(=O)(=O)NCCCN2CCC(O)(c3ccc(Cl)cc3)CC2)cc1`, in that order: 3880 nM and 830 nM.
In the same order, the values of `Cc1ccccc1S(=O)(=O)N1CCC(N2CCC(O)(c3ccc(Cl)cc3)CC2)CC1` are 500 nM and 180 nM.
In the same order, the values of `O=S(=O)(c1ccccc1Cl)N1CCC(N2CCC(O)(c3ccc(Cl)c(F)c3)CC2)CC1` are 430 nM and 610 nM.
Regarding `O=S(=O)(NCCCN1CCC(O)(c2ccc(Cl)cc2)CC1)c1cccc(Cl)c1Cl`, the values for the IC50 in experiment [1] and in experiment [2] were 510 nM and 350 nM, respectively.
In the same order, the values of `O=S(=O)(c1cccs1)N1CCC(N2CCC(O)(c3ccc(Cl)cc3)CC2)CC1` are 970 nM and 1020 nM.
In the same order, the values of `O=S(=O)(NCCCN1CCC(O)(c2ccc(Cl)cc2)CC1)c1ccsc1` are 570 nM and 385 nM.
For the compound `O=S(=O)(c1ccccc1Cl)N1CCC(N2CCC(O)(c3cc(F)c(F)c(F)c3)CC2)CC1`, the half-maximal inhibitory concentration (IC50) was determined as 1330 nM in experiment [1] and 2550 nM in experiment [2].
`O=S(=O)(c1ccccc1Cl)N1CCC(N2CCC(O)(c3ccc(-c4ccccc4)cc3)CC2)CC1`: the half-maximal inhibitory concentration (IC50) in experiment [1] and in experiment [2] was greater than 10000 nM each time.
`N#CC1(c2ccc(Cl)cc2)CCN(CCCNS(=O)(=O)c2ccccc2Cl)CC1` came in with a half-inhibitory concentration (IC50) in experiment [1] of 600 nM.
For `O=S(=O)(NCCCN1CCC(O)(c2ccc(Cl)cc2)CC1)c1ccccc1Cl`, the IC50 in experiment [1] was found to be 110 nM; in experiment [2] it was 40 nM.
Take `O=S(=O)(NCCCN1CCC(O)(c2ccc(Cl)cc2)CC1)c1ccccc1C(F)(F)F`: the IC50 turned out to be 250 nM in experiment [1] and 50 nM in experiment [2].
For `Cc1cccc(Cl)c1S(=O)(=O)N1CCC(C)(N2CCC(O)(c3ccc(Cl)cc3)CC2)CC1`, in that order: 3570 nM and 2260 nM.
On to `O=S(=O)(c1c(Cl)cccc1Cl)N1CCC(N2CCC(O)(c3ccc(Cl)cc3)CC2)CC1`, for which the IC50 in experiment [1] and in experiment [2] was 420 nM in each case.
`O=S(=O)(c1ccccc1Cl)N1CCC(N2CCC(O)(c3ccc(Br)cc3)CC2)CC1`: the IC50 in experiment [1] came out at 440 nM; in experiment [2], 180 nM.
In the same order, the values of `O=S(=O)(c1ccccc1Cl)N1CCC(N2CCC(O)(c3ccc(Oc4ccccc4)cc3)CC2)CC1` are greater than 10000 nM and greater than 10000 nM.
In the same order, the values of `COc1ccc(C2(O)CCN(C3CCN(S(=O)(=O)c4ccccc4Cl)CC3)CC2)cc1` are greater than 10000 nM and greater than 10000 nM.
In the same order, the values of `CC1CC(N2CCC(O)(c3ccc(Cl)cc3)CC2)CCN1S(=O)(=O)c1ccccc1Br` (centres undefined) are 220 nM and 120 nM.
Turning to `O=S(=O)(NCCCN1CCC(O)(c2ccc(Cl)cc2)CC1)c1cc(Cl)ccc1Cl`, the IC50 in experiment [1] amounted to 540 nM; in experiment [2], 280 nM.
`N#CC1(c2ccc(Cl)cc2)CCN(C2CCN(S(=O)(=O)c3ccccc3Cl)CC2)CC1` showed an IC50 in experiment [1] of 1000 nM.
Regarding `O=S(=O)(NCCCN1CCC(O)(c2ccc(Cl)cc2)CC1)c1ccc(F)cc1`, the results for the IC50 in experiment [1] and in experiment [2] were 910 nM and 210 nM, respectively.
In the same order, the values of `O=S(=O)(c1ccccc1Cl)N1CCC(N2CCC(O)(c3ccc(Cl)c(Cl)c3)CC2)CC1` are 890 nM and 180 nM.
For `O=S(=O)(NCCCN1CCC(O)(c2ccc(Cl)cc2)CC1)c1ccc(Cl)cc1Cl`, in that order: 410 nM and 360 nM.

In general, IC50 refers to the concentration at which inhibition is half-maximal.
